Experiments:
HBV core protein = HBV core protein (Hepatitis B virus genotype D subtype ayw, UniProt P03146); assay: Western blot assay of HBV core protein dephosphorylation in AML12HBV_DE11 cells; type: cell-based; conditions: 30 h, ENAN-34017 2 µM, Bay 41-4109 2 µM, entecavir 1 µM
Outline: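 Controls: cells kept with tetracycline, or tetracycline-free and mock treated. Test cells tetracycline-free, treated 30 h, then lysed in LDS loading buffer and boiled 100 °C for 20 min. Run on 12% Bis-Tris gel in MOPS buffer, transferred to PVDF. Hyper-phosphorylated and dephosphorylated/hypophosphorylated core protein detected by western blot; β-actin loading control.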

AML12HBV10 cells = assay: Cytotoxicity assay in AML12HBV10 cells; type: cell-based, mouse
Outline: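 Cells treated in tetracycline-free medium, as in the antiviral assay, with twofold serial dilution from 50 to 1.56 µM for 48 h. Viability checked by microscopy and measured by MTT. CC50 = concentration reducing viability by 50%.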

[1] = system: cytoplasmic HBV-DNA replication in AML12HBV10 cells; assay: Antiviral assay in AML12HBV10 cells; type: cell-based, hepatitis B virus
Outline: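 AML12-derived mouse hepatocyte line carrying a tetracycline-inducible, envelope-deficient HBV genome; seeded at 2 × 10^4 cells/well in tetracycline-free medium. Next day, mock or twofold serial dilution (10 to 0.08 µM) for 48 h. Cells lysed in Tris-HCl pH 7.5/EDTA/NaCl/1% NP-40. Half the lysate NaOH-denatured, neutralised, dot-blotted and hybridised with 32P-labelled HBV minus-strand riboprobe. Phosphorimager quantification; EC50 = concentration reducing HBV DNA by 50%.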

[2] = system: HBV replication in HepDES19 cells; assay: Antiviral assay in HepDES19 cells; type: cell-based; conditions: Hepatitis B virus, HepDES19, read-out: EC50, inhibition of HBV-DNA replication
Outline: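 HepG2-derived line with a tetracycline-inducible, envelope-deficient HBV genome; seeded in 24-well plates and kept tetracycline-free for 2 days. Then mock or twofold serial dilution for a further 4 days. Cytoplasmic HBV core DNA extracted and measured by qPCR. EC50 from regression on biologically triplicate experiments, two independent experiments.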

Chain of HBV core protein (P03146 whole entry): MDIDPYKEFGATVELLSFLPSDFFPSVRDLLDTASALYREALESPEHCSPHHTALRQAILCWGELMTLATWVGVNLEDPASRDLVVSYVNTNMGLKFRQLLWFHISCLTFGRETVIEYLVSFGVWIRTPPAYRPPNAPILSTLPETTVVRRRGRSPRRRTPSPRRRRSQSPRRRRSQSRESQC

Structure (SMILES): O=C1CCN(C(=O)Nc2ccc(F)c(Cl)c2)CN1Cc1ccc(F)cc1F [Compound 27, N-(3-chloro-4-fluorophenyl)-3-(2,4-difluorobenzyl)-4-oxotetrahydropyrimidine-1(2H)-carboxamide]
- Effect on Cp dephosphorylation (HBV core protein): inhibited Cp dephosphorylation
- Cytotoxicity at 50 μM (AML12HBV10 cells): no cytotoxicity
- EC50 (50% inhibitory concentration of cytoplasmic HBV-DNA replication) ([1]; AML12HBV10 cells, 48 h treatment, dot-blot hybridization): submicromolar
- Potency increase relative to 21 ([1]; AML12HBV10 cells, EC50 ratio): fourfold potency increase
- EC50 ([1]; Hepatitis B virus, AML12HBV10, 48 h, read-out: EC50 (50% inhibitory concentration of cytoplasmic HBV-DNA replication)): 520 nM
- EC50 [2]: 840 nM

Reference: PMC7797712 (Medicinal Chemistry Research, 2021)
